Assay results from ChEMBL document CHEMBL1122333, “Synthesis and biological activities of the Z isomers of carbapenem antibiotics” (J Med Chem, 1983).

What was measured:
Serratia marcescens [1] = test: beta-lactamase inhibitory activity of the 5,6-cis-carbapenem antibiotic on cephalosporinase against Serratia marcescens TN81; type: functional, organism-based, serratia marcesc; conditions: for IC50: Serratia marcescens, read-out: I50
Klebsiella pneumoniae [2] = test: Tested for minimum inhibitory concentration against Klebsiella pneumoniae TN1655 on ampicillin at a concentration of 0.1 ug/mL into the agar plate; type: functional
Proteus vulgaris [3] = test: beta-lactamase inhibitory activity of the 5,6-cis-carbapenem antibiotic on cephalosporinase against Proteus vulgaris GN4413; type: functional, organism-based; conditions: for IC50: Proteus vulgaris, read-out: I50
Staphylococcus aureus [4] = test: Tested for minimum inhibitory concentration against Staphylococcus aureus 1840 on ampicillin at a concentration of 0.1 ug/mL into the agar plate; type: functional
Proteus vulgaris [5] = test: Tested for minimum inhibitory concentration against Proteus vulgaris GN4815 on cefotiam at a concentration of 0.1 ug/mL into the agar plate
Staphylococcus aureus [6] = test: Tested for beta-lactamase inhibitory activity of the 5,6-cis-carbapenem antibiotic on penicillinase against Staphylococcus aureus 1840; type: functional, organism-based; conditions: read-out: I50
[7] = (§1) Half-life of 10% mouse kidney homogenate is tested; type: ADME; conditions: 10% mouse kidney homogenate
Method in brief: (§2)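 Carbapenem at 50 μg/mL incubated in 10% mouse kidney homogenate at 30 °C to assess stability to mouse renal enzyme(s).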

Serratia marcescens [8] = test: Tested for minimum inhibitory concentration against Serratia marcescens 12648 on cefotiam at a concentration of 0.1 ug/mL into the agar plate
Klebsiella pneumoniae [9] = test: Tested for beta-lactamase inhibitory activity of the 5,6-cis-carbapenem antibiotic on penicillinase against Klebsiella pneumoniae TN1698; type: functional, organism-based; conditions: for IC50: Klebsiella pneumoniae, read-out: I50
Escherichia coli [10] = test: Tested for inhibition of intraperitoneal infection against Escherichia coli O-111; type: functional
Method in brief: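 Protection assay run in Slc:ICR mice. ED50 was calculated by the Reed and Muench method from survival recorded 5 days after infection.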

Serratia marcescens [11] = test: Tested for minimum inhibitory concentration against Serratia marcescens IFO 12648; type: functional
Method in brief: (§3)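 Agar dilution MIC on Trypticase soy agar. Each plate was inoculated with one loopful of a 10^8 cfu/mL bacterial suspension.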

Proteus vulgaris [12] = test: Minimum inhibitory concentration against Proteus vulgaris GN4815 on cefotiam at a concentration of 0.1 ug/mL into the agar plate
Escherichia coli [13] = test: Tested for minimum inhibitory concentration against Escherichia coli O-111; type: functional
Method in brief: (§4)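 MIC by agar dilution on Trypticase soy agar. Inoculum was one loopful of a 10^8 cfu/mL bacterial suspension.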

[14] = system: Acinetobacter calcoaceticus; test: Minimum inhibitory concentration against Acinetobacter calcoacet IFO 13006; type: functional; method in brief: as §4
Proteus vulgaris [15] = test: Tested for minimum inhibitory concentration against Proteus vulgaris IFO 3988; type: functional; method in brief: as §4
Pseudomonas aeruginosa = test: Tested for minimum inhibitory concentration against Pseudomonas aeruginosa IFO 3455; type: functional; method in brief: as §3
Klebsiella pneumoniae [16] = test: Tested for minimum inhibitory concentration against Klebsiella pneumoniae TN1655 on ampicillin at a concentration of 0.1 ug/mL into the agar plate
Proteus vulgaris [17] = test: tested for minimum inhibitory concentration against Proteus vulgaris GN4815 on cefotiam at a concentration of 0.1 ug/mL into the agar plate
[18] = tested for minimum inhibitory concentration against […] 12486 on ampicillin at a concentration of 0.1 ug/mL into the agar plate; type: functional
Citrobacter freundii = test: Tested for minimum inhibitory concentration against […] IFO 12681; type: functional; method in brief: as §3
Morganella morganii = test: Tested for minimum inhibitory concentration against […] IFO 3168; type: functional; method in brief: as §3
Proteus mirabilis = test: Tested for minimum inhibitory concentration against […] IFO 3849; type: functional; method in brief: as §3
Klebsiella pneumoniae [19] = test: Tested for minimum inhibitory concentration against Klebsiella pneumoniae DT; type: functional; method in brief: as §3
Staphylococcus aureus [20] = test: Tested for minimum inhibitory concentration against Staphylococcus aureus 308 A-1; type: functional; method in brief: as §3
Enterobacter cloacae = test: Tested for minimum inhibitory concentration against […] IFO 12937; type: functional; method in brief: as §3
Escherichia coli [21] = test: Tested for minimum inhibitory concentration against Escherichia coli T-7; type: functional; method in brief: as §3
Mus musculus = organism: Mus musculus; test: as §1; type: ADME; conditions: in vitro; method in brief: as §2
[22] = Escherichia coli, ip, read-out: ED50
[23] = Acinetobacter calcoaceticus, IFO 13006, read-out: MIC
[24] = Pseudomonas aeruginosa, IFO 3455, read-out: MIC

SMILES | IC50 (Serratia marcescens [1]) | MIC (Klebsiella pneumoniae [2]) | IC50 (Proteus vulgaris [3]) | MIC (Staphylococcus aureus [4]) | IC50 (Staphylococcus aureus [6]) | half-life [7] | MIC (Serratia marcescens [8]) | IC50 (Klebsiella pneumoniae [9]) | ED50 (Escherichia coli [10]; [22]) | MIC (Proteus vulgaris [12]) | further results
CC(=O)[N-]/C=C/SC1=C(C(=O)[O-])N2C(=O)[C@@H](C(C)O)[C@H]2C1.[Na+].[Na+] (some centres undefined) | 0.0011 µg/mL | 100 µg/mL | 1.5 µg/mL | 1.56 µg/mL | 0.065 µg/mL | 40 min | 25 µg/mL | 320 ng/mL | 17.7 mg/kg |  | MIC (Proteus vulgaris [5]): 400 µg/mL
CC(=O)N/C=C/[S+]([O-])C1=C(C(=O)[O-])N2C(=O)[C@@H](C(C)(C)OS(=O)(=O)[O-])[C@H]2C1.[Na+].[Na+] (some centres undefined) |  | 6.25 µg/mL | 0.00037 µg/mL |  | 0.21 µg/mL | 37 min | 6.25 µg/mL | 5.2 ng/mL | > 100 mg/kg | 1.56 µg/mL | I50 (Serratia marcescens [1]): 55 ng/mL; MIC (Serratia marcescens [11]; Serratia marcescens, IFO 12648, read-out: MIC): 12.5 µg/mL
CC(=O)N/C=C\SC1=C(C(=O)[O-])N2C(=O)[C@@H](C(C)(C)O)[C@H]2C1.[Na+] | 0.0053 µg/mL | 100 µg/mL | 0.017 µg/mL | 12.5 µg/mL |  | 19 min | 12.5 µg/mL | 220 ng/mL | > 50 mg/kg | 25 µg/mL | 
CC(=O)N/C=C/SC1=C(C(=O)[O-])N2C(=O)[C@@H](C(C)O)[C@H]2C1.[Na+] (some centres undefined) |  |  |  |  |  | 12 min |  |  | > 50 mg/kg |  | MIC (Escherichia coli [13]; Escherichia coli, read-out: MIC): 0.39 µg/mL; MIC [14, 23]: 3.13 µg/mL; MIC (Proteus vulgaris [15]; Proteus vulgaris, IFO 3988, read-out: MIC): 3.13 µg/mL; MIC (Pseudomonas aeruginosa; [24]): 100 µg/mL
CC(=O)N/C=C/SC1=C(C(=O)[O-])N2C(=O)[C@@H](C(C)OS(=O)(=O)[O-])[C@H]2C1.[Na+].[Na+] (some centres undefined) |  |  |  |  |  | 21 min |  |  | > 50 mg/kg |  | MIC (Pseudomonas aeruginosa; [24]): 3.13 µg/mL
CC(=O)N/C=C/SC1=C(C(=O)[O-])N2C(=O)[C@@H](C(C)(C)OS(=O)(=O)[O-])[C@H]2C1.[Na+].[Na+] |  |  |  |  |  | 7 min |  |  | > 50 mg/kg |  | 
CC(=O)N/C=C\[S+]([O-])C1=C(C(=O)[O-])N2C(=O)[C@@H](C(C)O)[C@H]2C1.[Na+] (some centres undefined) | 0.00029 µg/mL |  | 0.019 µg/mL | 6.25 µg/mL | 0.00055 µg/mL |  |  | 2.4 ng/mL |  |  | MIC (Klebsiella pneumoniae [16]): 100 µg/mL; MIC (Proteus vulgaris [17]): 400 µg/mL
CC(=O)N/C=C\SC1=C(C(=O)[O-])N2C(=O)[C@@H](C(C)OS(=O)(=O)[O-])[C@H]2C1.[Na+].[Na+] (some centres undefined) | 0.001 µg/mL | 25 µg/mL | 0.00035 µg/mL |  | 0.014 µg/mL | 42 min |  | 1.8 ng/mL | > 50 mg/kg | 1.56 µg/mL | MIC [18]: 12.5 µg/mL
CC(=O)N/C=C\[S+]([O-])C1=C(C(=O)[O-])N2C(=O)[C@@H](C(C)OS(=O)(=O)[O-])[C@H]2C1.[Na+].[Na+] (some centres undefined) | 0.00034 µg/mL |  | 0.00016 µg/mL | 50 µg/mL | 0.0034 µg/mL |  | 25 µg/mL | 0.08 ng/mL |  | 50 µg/mL | 
CC(=O)N/C=C\SC1=C(C(=O)[O-])N2C(=O)[C@@H](C(C)(C)OS(=O)(=O)[O-])[C@H]2C1.[Na+].[Na+] | 0.051 µg/mL | 50 µg/mL | 0.0038 µg/mL | 50 µg/mL | 1 µg/mL | 19 min | 25 µg/mL | 28 ng/mL | > 50 mg/kg | 1.56 µg/mL | 
CC(=O)N/C=C\[S+]([O-])C1=C(C(=O)[O-])N2C(=O)[C@@H](C(C)(C)OS(=O)(=O)[O-])[C@H]2C1.[Na+].[Na+] (some centres undefined) | 0.018 µg/mL | 3.13 µg/mL | 0.00055 µg/mL | 50 µg/mL | 0.24 µg/mL |  | 12.5 µg/mL | 1 ng/mL | > 50 mg/kg | 0.78 µg/mL | 
CC(=O)N/C=C/SC1=C(C(=O)[O-])N2C(=O)[C@@H](C(C)(C)O)[C@H]2C1.[Na+] |  |  |  |  |  | 8 min |  |  | > 50 mg/kg |  | 
CC(=O)N/C=C/[S+]([O-])C1=C(C(=O)[O-])N2C(=O)[C@@H](C(C)(C)O)[C@H]2C1.[Na+] (stereo in doubt; 2) |  |  |  |  |  |  |  |  |  |  | MIC (Escherichia coli [13]): <0.1 µg/mL; MIC (Proteus vulgaris [15]): 3.13 µg/mL; MIC (Citrobacter freundii): 0.2 µg/mL; ED50 (Escherichia coli [10]): 20 mg/kg
CC(=O)N/C=C\[S+]([O-])C1=C(C(=O)[O-])N2C(=O)[C@@H](C(C)(C)O)[C@H]2C1.[Na+] (stereo in doubt; 11) |  | 3.13 µg/mL |  | 6.25 µg/mL |  |  | 12.5 µg/mL |  |  |  | MIC (Morganella morganii): 12.5 µg/mL; MIC (Escherichia coli [13]): <0.1 µg/mL; I50 (Serratia marcescens [1]): 0.34 ng/mL; MIC [14, 23]: 50 µg/mL; I50 (Proteus vulgaris [3]): 1.1 ng/mL; MIC (Proteus mirabilis): 12.5 µg/mL; MIC (Proteus vulgaris [15]): 25 µg/mL; MIC (Klebsiella pneumoniae [19]): 3.13 µg/mL; MIC (Serratia marcescens [11]): 3.13 µg/mL; I50 (Klebsiella pneumoniae [9]): 3.8 ng/mL
CC(=O)N/C=C/[S+]([O-])C1=C(C(=O)[O-])N2C(=O)[C@@H](C(C)(C)O)[C@H]2C1.[Na+] (stereo in doubt; 20) | 0.00078 µg/mL |  | 0.0028 µg/mL |  | 0.54 µg/mL |  |  | 80 ng/mL | 28.1 mg/kg |  | MIC (Morganella morganii): 25 µg/mL; MIC [14]: 12.5 µg/mL; MIC (Staphylococcus aureus [20]): 3.13 µg/mL; MIC (Proteus mirabilis): 12.5 µg/mL; MIC (Proteus vulgaris [15]): 12.5 µg/mL; MIC (Citrobacter freundii): 3.13 µg/mL; MIC (Enterobacter cloacae): 25 µg/mL; MIC (Escherichia coli [21]): 25 µg/mL; MIC (Pseudomonas aeruginosa): 25 µg/mL
CC(=O)N/C=C\[S+]([O-])C1=C(C(=O)[O-])N2C(=O)[C@@H](C(C)(C)O)[C@H]2C1.[Na+] (stereo in doubt; 22) |  |  |  |  | 0.59 µg/mL |  |  |  |  |  | MIC (Morganella morganii): 100 µg/mL; I50 (Serratia marcescens [1]): 3.3 ng/mL; I50 (Proteus vulgaris [3]): 14 ng/mL; MIC (Staphylococcus aureus [20]): 3.13 µg/mL; MIC (Proteus mirabilis): 50 µg/mL; MIC (Proteus vulgaris [15]): 100 µg/mL; MIC (Klebsiella pneumoniae [19]): 12.5 µg/mL; MIC (Serratia marcescens [11]): 25 µg/mL; MIC (Citrobacter freundii): 12.5 µg/mL; MIC (Enterobacter cloacae): 50 µg/mL; MIC (Escherichia coli [21]): 25 µg/mL; T1/2 (Mus musculus): > 250 min; I50 (Klebsiella pneumoniae [9]): 110 ng/mL
